Reference: ChEMBL document CHEMBL3112531, “Synthesis and evaluation of 4-(2-pyrimidinylamino) benzamides inhibitors of hedgehog signaling pathway” (Bioorg Med Chem Lett, 2014)

Columns and labels:
[1] = Inhibition of hedgehog signaling pathway in mouse NIH/3T3 cells by Gli1-luciferase reporter gene assay; assay type: cell-based; conditions: NIH3T3
[2] = Ratio of GDC-0449 IC50 to compound IC50 for hedgehog signaling pathway in mouse NIH/3T3 cells by Gli1-luciferase reporter gene assay; assay type: cell-based
[3] = AUC in Sprague-Dawley rat at 1 mg/kg, iv; assay type: ADME, organism-based; parameters: dose 1 mg/kg, route intravenous; conditions: plasma
Procedure, shortened: (§1)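 SD rats given a single 1 mg/kg iv dose in 5% DMA + 5% Tween-80. Plasma concentration–time data were analysed by a noncompartmental approach.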

[4] = Cmax in Sprague-Dawley rat at 5 mg/kg, po; assay type: ADME, organism-based; parameters: dose 5 mg/kg, route oral; conditions: in vivo
Procedure, shortened: (§2)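 SD rats dosed orally at 5 mg/kg in 0.5% HPMC + 0.3% Tween-80 (pH 2.8). Blood samples (n = 3) were centrifuged at 4000 rpm for 5 min at 4 °C. Plasma concentration–time data were analysed noncompartmentally.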

[5] = Clearance in Sprague-Dawley rat at 5 mg/kg, po; assay type: ADME, organism-based; parameters: dose 5 mg/kg, route oral; conditions: in vivo; procedure, shortened: as §2
[6] = tested on: Rattus norvegicus; assay: Volume of distribution at steady state in Sprague-Dawley rat at 5 mg/kg, po; assay type: ADME, organism-based; parameters: dose 5 mg/kg, route oral; conditions: in vivo; procedure, shortened: as §2
[7] = Mean residence time (0 to t) in Sprague-Dawley rat at 5 mg/kg, po; assay type: ADME, organism-based; parameters: dose 5 mg/kg, route oral; conditions: in vivo; procedure, shortened: as §2
[8] = Half life in Sprague-Dawley rat at 5 mg/kg, po; assay type: ADME, organism-based; parameters: dose 5 mg/kg, route oral; conditions: in vivo; procedure, shortened: as §2
[9] = Clearance in Sprague-Dawley rat at 1 mg/kg, iv; assay type: ADME, organism-based; parameters: dose 1 mg/kg, route intravenous; conditions: in vivo; procedure, shortened: as §1
[10] = (§3) Mean residence time (0 to t) in Sprague-Dawley rat at 1 mg/kg, iv; assay type: ADME, organism-based; parameters: dose 1 mg/kg, route intravenous; conditions: Sprague-Dawley, in vivo; procedure, shortened: as §1
[11] = Half life in Sprague-Dawley rat at 1 mg/kg, iv; assay type: ADME, organism-based; parameters: dose 1 mg/kg, route intravenous; conditions: in vivo; procedure, shortened: as §1
[12] = Cmax in Sprague-Dawley rat at 1 mg/kg, iv; assay type: ADME, organism-based; parameters: dose 1 mg/kg, route intravenous; conditions: in vivo; procedure, shortened: as §1
[13] = AUC in Sprague-Dawley rat at 5 mg/kg, po; assay type: ADME, organism-based; parameters: dose 5 mg/kg, route oral; conditions: plasma; procedure, shortened: as §2
[14] = Oral bioavailability in Sprague-Dawley rat at 5 mg/kg; assay type: ADME, organism-based; conditions: in vivo
Procedure, shortened: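 Oral dosing of SD rats at 5 mg/kg in 0.5% HPMC + 0.3% Tween-80 (pH 2.8), with blood samples n = 3, alongside iv dosing at 1 mg/kg in 5% DMA + 5% Tween-80. Plasma concentration–time data were analysed noncompartmentally.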

[15] = Volume of distribution at steady state in Sprague-Dawley rat at 1 mg/kg, iv; assay type: ADME, organism-based; parameters: dose 1 mg/kg, route intravenous; conditions: Sprague-Dawley, in vivo, read-out: Vdss; procedure, shortened: as §1
[16] = tested on: Rattus norvegicus; assay: as §3; assay type: ADME, organism-based; parameters: dose 1 mg/kg, route intravenous; conditions: in vivo; procedure, shortened: as §1

Row | SMILES | IC50 [1] | also measured
1 | Cc1ccc(CN2CCCCC2)cc1NC(=O)c1ccc(Nc2ncc(C)c(-c3ccc(OC(F)(F)F)cc3)n2)cc1 | 1 nM | Ratio IC50 [2]: 7
2 | Cc1ccc(CNc2ccccc2)cc1NC(=O)c1ccc(Nc2ncc(C)c(-c3ccc(OC(F)(F)F)cc3)n2)cc1 | 1.1 nM | –
3 | Cc1ccc(CN2C[C@@H](C)O[C@@H](C)C2)cc1NC(=O)c1ccc(Nc2ncc(C)c(-c3ccc(OC(F)(F)F)cc3)n2)cc1 | 0.45 nM | AUC [3]: 580 ng·h/mL; Cmax [4]: 94 ng/mL; CL/F [5]: 51.9 mL/min/kg; Vdss [6]: 42.9 L/kg; Ratio IC50 [2]: 7; MRT last [7]: 9.7 h; half-life [8]: 570 min; clearance [9]: 24.9 mL/min/kg; MRT last [10]: 7.4 h; half-life [11]: 552 min; Cmax [12]: 300 ng/mL; AUC [13]: 1300 ng·h/mL; bioavailability [14]: 44.4%; Vd [15]: 20 L/kg
4 | Cc1ccc(CN2CCCC2)cc1NC(=O)c1ccc(Nc2ncc(C)c(-c3ccc(OC(F)(F)F)cc3)n2)cc1 | 0.43 nM | Ratio IC50 [2]: 7
5 | Cc1ccc(CN2CCNC(=O)C2)cc1NC(=O)c1ccc(Nc2ncc(C)c(-c3ccc(OC(F)(F)F)cc3)n2)cc1 | 2 nM | –
6 | Cc1ccc(CN2CCC(=O)CC2)cc1NC(=O)c1ccc(Nc2ncc(C)c(-c3ccc(OC(F)(F)F)cc3)n2)cc1 | 0.28 nM | –
7 | Cc1ccc(CN2CC3CCCC3C2)cc1NC(=O)c1ccc(Nc2ncc(C)c(-c3ccc(OC(F)(F)F)cc3)n2)cc1 (stereo not drawn) | 1.6 nM | –
8 | Cc1ccc(CN2CCC(O)CC2)cc1NC(=O)c1ccc(Nc2ncc(C)c(-c3ccc(OC(F)(F)F)cc3)n2)cc1 | 0.44 nM | –
9 | Cc1ccc(CN(CCNC(C)C)C(C)C)cc1NC(=O)c1ccc(Nc2ncc(C)c(-c3ccc(OC(F)(F)F)cc3)n2)cc1 | 10.9 nM | –
10 | Cc1ccc(CN(C)C(C)C)cc1NC(=O)c1ccc(Nc2ncc(C)c(-c3ccc(OC(F)(F)F)cc3)n2)cc1 | 0.89 nM | –
11 | Cc1ccc(CN2CCN(C(=O)C3CC3)CC2)cc1NC(=O)c1ccc(Nc2ncc(C)c(-c3ccc(OC(F)(F)F)cc3)n2)cc1 | 1.3 nM | –
12 | Cc1ccc(CN2CCN(C)CC2)cc1NC(=O)c1ccc(Nc2ncc(C)c(-c3cnn(C)c3)n2)cc1 | 10 nM | –
13 | Cc1ccc(CN2CCCc3ccccc32)cc1NC(=O)c1ccc(Nc2ncc(C)c(-c3ccc(OC(F)(F)F)cc3)n2)cc1 | 2.4 nM | –
14 | CCCN(C)Cc1ccc(C)c(NC(=O)c2ccc(Nc3ncc(C)c(-c4cnn(C)c4)n3)cc2)c1 | 17.5 nM | –
15 | Cc1ccc(CNC(C)(C)C)cc1NC(=O)c1ccc(Nc2ncc(C)c(-c3cnn(C)c3)n2)cc1 | 18.1 nM | –
16 | CCN(CC)Cc1ccc(C)c(NC(=O)c2ccc(Nc3ncc(C)c(-c4ccc(OC(F)(F)F)cc4)n3)cc2)c1 | 0.23 nM | –
17 | Cc1ccc(CN2CCCCC2)cc1NC(=O)c1ccc(Nc2ncc(C)c(-c3cnn(C)c3)n2)cc1 | 5.6 nM | –
18 | CCN1CCN(Cc2ccc(C)c(NC(=O)c3ccc(Nc4ncc(C)c(-c5ccc(OC(F)(F)F)cc5)n4)cc3)c2)CC1 | 0.77 nM | –
19 | Cc1ccc(CN2CCC(O)CC2)cc1NC(=O)c1ccc(Nc2ncc(C)c(-c3cnn(C)c3)n2)cc1 | 21.2 nM | –
20 | Cc1cnc(Nc2ccc(C(=O)Nc3c(C)cccc3C)cc2)nc1-c1ccc(OC(F)(F)F)cc1 | 1.3 nM | MRT last [7]: 5.1 h; MRT [16]: 4 h
21 | CCNCc1ccc(C)c(NC(=O)c2ccc(Nc3ncc(C)c(-c4ccc(OC(F)(F)F)cc4)n3)cc2)c1 | 0.72 nM | –
22 | Cc1ccc(CN(C2CCCCC2)C2CCCCC2)cc1NC(=O)c1ccc(Nc2ncc(C)c(-c3ccc(OC(F)(F)F)cc3)n2)cc1 | 2.7 nM | –
23 | Cc1ccc(CN2CCSCC2)cc1NC(=O)c1ccc(Nc2ncc(C)c(-c3ccc(OC(F)(F)F)cc3)n2)cc1 | 0.34 nM | Ratio IC50 [2]: 7
24 | Cc1ccc(CN2CCNCC2)cc1NC(=O)c1ccc(Nc2ncc(C)c(-c3ccc(OC(F)(F)F)cc3)n2)cc1 | 10.5 nM | –

Row | SMILES | IC50 [1] | also measured
25 | Cc1ccc(CN(C)C)cc1NC(=O)c1ccc(Nc2ncc(C)c(-c3ccc(OC(F)(F)F)cc3)n2)cc1 | 0.59 nM | –
26 | Cc1ccc(CN2CCN(C)CC2)cc1NC(=O)c1ccc(Nc2ncc(C)c(-c3ccncc3)n2)cc1 | 0.61 nM | AUC [3]: 270 ng·h/mL; clearance [9]: 61.5 mL/min/kg; MRT last [10]: 0.9 h; half-life [11]: 66 min; Cmax [12]: 580 ng/mL; Vd [15]: 5.7 L/kg
27 | Cc1ccc(CN2C(C)(C)CCCC2(C)C)cc1NC(=O)c1ccc(Nc2ncc(C)c(-c3ccc(OC(F)(F)F)cc3)n2)cc1 | 0.76 nM | –
28 | Cc1ccc(CNCc2ccco2)cc1NC(=O)c1ccc(Nc2ncc(C)c(-c3ccc(OC(F)(F)F)cc3)n2)cc1 | 2.5 nM | –
29 | Cc1ccc(CNC(C)(C)C)cc1NC(=O)c1ccc(Nc2ncc(C)c(-c3ccc(OC(F)(F)F)cc3)n2)cc1 | 0.9 nM | –
30 | Cc1ccc(CNCCO)cc1NC(=O)c1ccc(Nc2ncc(C)c(-c3ccc(OC(F)(F)F)cc3)n2)cc1 | 1.1 nM | –
31 | Cc1ccc(CNC2CCCC2)cc1NC(=O)c1ccc(Nc2ncc(C)c(-c3ccc(OC(F)(F)F)cc3)n2)cc1 | 1.6 nM | –
32 | Cc1ccc(CN2CCOCC2)cc1NC(=O)c1ccc(Nc2ncc(C)c(-c3ccccc3)n2)cc1 | 0.68 nM | AUC [3]: 710 ng·h/mL; clearance [9]: 23.3 mL/min/kg; MRT last [10]: 1.2 h; half-life [11]: 60 min; Cmax [12]: 840 ng/mL; Vd [15]: 2.1 L/kg
33 | Cc1ccc(CN2C[C@@H](C)O[C@@H](C)C2)cc1NC(=O)c1ccc(Nc2ncc(C)c(-c3cnn(C)c3)n2)cc1 | 8.4 nM | –
34 | Cc1ccc(CN2CCN(c3ccccc3)CC2)cc1NC(=O)c1ccc(Nc2ncc(C)c(-c3ccc(OC(F)(F)F)cc3)n2)cc1 | 2 nM | –
35 | Cc1ccc(CN2CCc3sccc3C2)cc1NC(=O)c1ccc(Nc2ncc(C)c(-c3ccc(OC(F)(F)F)cc3)n2)cc1 | 1.5 nM | –
36 | Cc1ccc(CN(CCO)CCO)cc1NC(=O)c1ccc(Nc2ncc(C)c(-c3ccc(OC(F)(F)F)cc3)n2)cc1 | 0.47 nM | –
37 | Cc1ccc(CNCCN2CCCCC2)cc1NC(=O)c1ccc(Nc2ncc(C)c(-c3ccc(OC(F)(F)F)cc3)n2)cc1 | 33.6 nM | –
38 | Cc1ccc(CN2CCCC2)cc1NC(=O)c1ccc(Nc2ncc(C)c(-c3cnn(C)c3)n2)cc1 | 9.2 nM | –
39 | Cc1ccc(CN2C(C)(C)CC(=O)CC2(C)C)cc1NC(=O)c1ccc(Nc2ncc(C)c(-c3ccc(OC(F)(F)F)cc3)n2)cc1 | 0.29 nM | –
40 | Cc1ccc(CN(CCO)CCO)cc1NC(=O)c1ccc(Nc2ncc(C)c(-c3cnn(C)c3)n2)cc1 | 31.9 nM | –
41 | Cc1ccc(CN2CCC(N3CCCCC3)CC2)cc1NC(=O)c1ccc(Nc2ncc(C)c(-c3ccc(OC(F)(F)F)cc3)n2)cc1 | 19.5 nM | –
42 | Cc1ccc(CN2CCOCC2)cc1NC(=O)c1ccc(Nc2ncc(C)c(-c3cnn(C)c3)n2)cc1 | 1.3 nM | AUC [3]: 1200 ng·h/mL; Cmax [4]: 1500 ng/mL; CL/F [5]: 23.9 mL/min/kg; Vdss [6]: 2.9 L/kg; MRT last [7]: 2.4 h; half-life [8]: 84 min; clearance [9]: 14.3 mL/min/kg; MRT last [10]: 0.81 h; half-life [11]: 48 min; Cmax [12]: 2100 ng/mL; AUC [13]: 3800 ng·h/mL; bioavailability [14]: 63.6%; Vd [15]: 0.9 L/kg
43 | CCCN(C)Cc1ccc(C)c(NC(=O)c2ccc(Nc3ncc(C)c(-c4ccc(OC(F)(F)F)cc4)n3)cc2)c1 | 0.93 nM | –
44 | Cc1ccc(CN2CC3CCN(C)C3C2)cc1NC(=O)c1ccc(Nc2ncc(C)c(-c3ccc(OC(F)(F)F)cc3)n2)cc1 (stereo not drawn) | 10.5 nM | –
45 | CS(=O)(=O)c1ccc(C(=O)Nc2ccc(Cl)c(-c3ccccn3)c2)c(Cl)c1 [VISMODEGIB] | 7.2 nM | half-life [11]: 96 min
46 | Cc1ccc(CN2CCN(C)CC2)cc1NC(=O)c1ccc(Nc2ncc(C)c(-c3ccc(OC(F)(F)F)cc3)n2)cc1 | 0.45 nM | –
47 | Cc1ccc(CN(C)CCCN(C)C)cc1NC(=O)c1ccc(Nc2ncc(C)c(-c3ccc(OC(F)(F)F)cc3)n2)cc1 | 35.3 nM | –
48 | Cc1ccc(CN2CCC[C@@H]2CN2CCCC2)cc1NC(=O)c1ccc(Nc2ncc(C)c(-c3ccc(OC(F)(F)F)cc3)n2)cc1 | 3.9 nM | –
